Data published in ChEMBL document CHEMBL2311508, “A natural product inspired hybrid approach towards the synthesis of novel pentamidine based scaffolds as potential anti-parasitic agents” (Bioorg Med Chem Lett, 2013).
≈ marks a conversion by molar mass, not a printed value. Calls of active or inactive are those of the source. The rule behind the calls is not given here.

Tests used:
Plasmodium falciparum [1] = assay: Antimalarial activity against chloroquine-resistant Plasmodium falciparum K1 assessed as parasite growth inhibition after 72 hrs by MSF assay; assay type: functional, organism-based; details: K1, 72 h
Summary of the method: (§1)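 P. falciparum cultures in RPMI-1640-FBS; DMSO stock 5 mg/ml, test dilutions in culture medium; duplicate wells; 1.0% parasitized cell suspension at 0.8% parasitaemia; 37 °C, 5% CO2 in air, 72 h. Lysis buffer with SYBR Green I added, 1 h at 37 °C; fluorescence read at 485/530 nm excitation/emission as RFU. Chloroquine reference. IC50 in ng/mL.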

[2] = Selectivity index, ratio of CC50 for african green monkey Vero cells to IC50 for chloroquine-sensitive Plasmodium falciparum 3D7; assay type: functional
[3] = (§2) Selectivity index, ratio of CC50 for human KB cells to IC50 for amastigote stage of Leishmania donovani infected in mouse J774A.1 cells; assay type: functional
Summary of the method: (§3)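 SI = CC50 in KB cells (72 h MTT, nonlinear regression) divided by IC50 against intracellular amastigotes (72 h luciferase assay in infected macrophages, logit regression).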

Leishmania donovani [4] = assay: Antileishmanial activity against amastigote stage of Leishmania donovani infected in mouse J774A.1 cells assessed as intracellular parasite growth inhibition after 72 hrs by luciferase reporter gene assay; assay type: functional, organism-based; details: J774.A1, 72 h
Summary of the method: (§4)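 Macrophages seeded at 4 × 10³ cells/100 µL/well in RPMI-1640 with 10% fetal calf serum, 37 °C, CO₂. After 24 h, medium replaced with fresh medium containing stationary-phase promastigotes (4 × 10⁴/100 µL/well), which were phagocytosed and transformed to amastigotes. Compounds added at up to 7 concentrations starting from 40 µM, 72 h at 37 °C. Steady-Glo luciferase read as RLU versus untreated controls; IC50 by logit regression.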

[5] = Cytotoxicity against african green monkey Vero cells after 72 hrs by MTT assay; assay type: cell-based; details: chlorocebus sabaeus
Summary of the method: (§5)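 Mammalian cells exposed to compound dilutions for 72 h; MTT used for detection (modified Mosmann method). CC50 derived by nonlinear regression.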

[6] = (§6) Cytotoxicity against human KB cells after 72 hrs by MTT assay; assay type: cell-based; details: KB cells; summary of the method: as §5
Plasmodium falciparum [7] = assay: Antimalarial activity against chloroquine-sensitive Plasmodium falciparum 3D7 assessed as parasite growth inhibition after 72 hrs by MSF assay; assay type: functional, organism-based; details: 3D7, 72 h; summary of the method: as §1
KB [8] = assay: as §6; assay type: cell-based; details: kb, 72 h; summary of the method: as §5
Leishmania donovani [9] = assay: Antileishmanial activity against amastigote stage of Leishmania donovani infected in mouse J774A.1 cells assessed as intracellular parasite growth inhibition at 40 uM after 72 hrs by luciferase reporter gene assay; assay type: functional, organism-based; summary of the method: as §4
KB [10] = assay: as §2; assay type: functional; summary of the method: as §3

Compound	IC50 (Plasmodium falciparum [1])	Ratio CC50/IC50 [2]	Ratio CC50/IC50 [3]	IC50 (Leishmania donovani [4])	CC50 at 72 h [5]	CC50 at 72 h [6]	IC50 (Plasmodium falciparum [7])	CC50 (KB [8])	growth inhibition (GI) (Leishmania donovani [9])	Ratio CC50/IC50 (KB [10])
Cc1cc(NCc2ccc(F)cc2)nc(Nc2ccc(OCCCCCOc3ccc(Nc4nc(C)cc(NCc5ccc(F)cc5)n4)cc3)cc2)n1	0.358 µg/mL (≈ 0.5 µM)	1051.51	6.16	1410 nM	41.4 µg/mL (≈ 57.8 µM)	8680 nM	0.0394 µg/mL (≈ 0.055 µM)			
Cc1cc(NC2CCCC2)nc(Nc2ccc(OCCCCCOc3ccc(Nc4nc(C)cc(NC5CCCC5)n4)cc3)cc2)n1		57.71	1.11	1530 nM	18.1 µg/mL (≈ 28.4 µM)	1690 nM	0.313 µg/mL (≈ 0.492 µM)			
COc1ccc(CNc2cc(C)nc(Nc3ccc(OCCCCCOc4ccc(Nc5nc(C)cc(NCc6ccc(OC)cc6)n5)cc4)cc3)n2)cc1	0.0236 µg/mL (≈ 0.0319 µM)	288.28	3.7	570 nM	3.37 µg/mL (≈ 4.55 µM)	2110 nM	0.0117 µg/mL (≈ 0.0158 µM)			
SODIUM ANTIMONY GLUCONATE [listing 1 of 2 here]								398 µg/mL		
N=C(N)c1ccc(OCCCCCOc2ccc(C(=N)N)cc2)cc1 [PENTAMIDINE]			2.58	20400 nM		52700 nM				
Nc1nc(-c2ccccc2)cc(-c2ccc(OCCCCCOc3ccc(-c4cc(-c5ccccc5)nc(N)n4)cc3)cc2)n1			>242.42	960 nM		> 400000 nM				
Cc1cc(N2CCOCC2)nc(Nc2ccc(OCCCCCOc3ccc(Nc4nc(C)cc(N5CCOCC5)n4)cc3)cc2)n1		7.82	4.67	1180 nM	2.06 µg/mL (≈ 3.21 µM)	5510 nM	0.264 µg/mL (≈ 0.412 µM)			
COc1ccc(C(=O)/C=C/c2ccc(OCCCCCOc3ccc(/C=C/C(=O)c4ccc(OC)c(OC)c4)cc3)cc2)cc1OC									inactive	
O=Cc1ccc(OCCCCCOc2ccc(/C=C/C(=O)c3ccc(Br)cc3)cc2)cc1									inactive	
Cc1cc(N2CCN(C)CC2)nc(Nc2ccc(OCCCCCOc3ccc(Nc4nc(C)cc(N5CCN(C)CC5)n4)cc3)cc2)n1		43.97	3.62	810 nM	10.8 µg/mL (≈ 16.2 µM)	2930 nM	0.245 µg/mL (≈ 0.367 µM)			
Cc1cc(NCc2ccccc2)nc(Nc2ccc(OCCCCCOc3ccc(Nc4nc(C)cc(NCc5ccccc5)n4)cc3)cc2)n1	0.383 µg/mL (≈ 0.562 µM)	429.15	15.6	1670 nM	22.1 µg/mL (≈ 32.4 µM)	26000 nM	0.0514 µg/mL (≈ 0.0756 µM)			
Cc1cc(NC2CC2)nc(Nc2ccc(OCCCCCOc3ccc(Nc4nc(C)cc(NC5CC5)n4)cc3)cc2)n1	0.0113 µg/mL (≈ 0.0194 µM)	89.6	6.38	420 nM	0.56 µg/mL (≈ 0.964 µM)	2680 nM	0.00625 µg/mL (≈ 0.0108 µM)			
CCN1CCN(c2cc(C)nc(Nc3ccc(OCCCCCOc4ccc(Nc5nc(C)cc(N6CCN(CC)CC6)n5)cc4)cc3)n2)CC1	0.0221 µg/mL (≈ 0.0318 µM)	157.9	12.17	300 nM	7.13 µg/mL (≈ 10.3 µM)	3650 nM	0.0451 µg/mL (≈ 0.065 µM)			
CCCCCCCCCCCCCCCCOP(=O)([O-])OCC[N+](C)(C)C [MILTEFOSINE]			0.25							
CCN(CC)CCCC(C)Nc1ccnc2cc(Cl)ccc12 (stereo not drawn) [CHLOROQUINE]					75 µg/mL (≈ 234 µM)					
COc1ccc(C(=O)/C=C/c2ccc(OCCCCCOc3ccc(C=O)cc3)cc2)cc1OC			0.49	28400 nM		13900 nM				
SODIUM ANTIMONY GLUCONATE [listing 2 of 2 here]										5.53
Cc1cc(N2CCN(c3ccccc3)CC2)nc(Nc2ccc(OCCCCCOc3ccc(Nc4nc(C)cc(N5CCN(c6ccccc6)CC5)n4)cc3)cc2)n1	0.0531 µg/mL (≈ 0.0671 µM)	1688	>232	1720 nM	100 µg/mL (≈ 126 µM)	> 400000 nM	0.0592 µg/mL (≈ 0.0749 µM)			
O=C(/C=C/c1ccc(OCCCCCOc2ccc(/C=C/C(=O)c3ccccc3)cc2)cc1)c1ccccc1			>242.42	1650 nM		> 400000 nM				
